# Test results from ChEMBL document CHEMBL5058577, “EUbOPEN Chemogenomics Library 2 (Multiplex)” (2022).
# Tested on: Fibroblast
# Experiment: Multiplex assay against human fibroblast
# Type: toxicity, cell-based
# Method in brief: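 Values for tubulin, mitochondrial-mass and membrane-permeability phenotypes are per cents of cells with healthy nuclei. These cells were identified by CellPathfinder machine-learning gating of live cells that had been stained at seeding with Hoechst33342, BioTracker Green Microtubule Cytoskeleton Dye, MitoTracker Red and Annexin V Alexa Fluor 680 and imaged on a CQ1 microscope at 37°C and 5% CO2 after compound addition. The gating first set Hoechst high-intensity objects apart from normal cells, then split normal cells into healthy, pyknosed or fragmented nuclei, and pyknosed cells into mitotic or apoptotic.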
# [1] = 12 h, 1 µM, compound concentration 1 uM, replicate 1
# [2] = 12 h, 1 µM, compound concentration 1 uM, replicate 2
# [3] = 12 h, 10 µM, compound concentration 10 uM, replicate 1
# [4] = 12 h, 10 µM, compound concentration 10 uM, replicate 2
# [5] = 24 h, 1 µM, compound concentration 1 uM, replicate 1
# [6] = 24 h, 1 µM, compound concentration 1 uM, replicate 2
# [7] = 24 h, 10 µM, compound concentration 10 uM, replicate 1
# [8] = 24 h, 10 µM, compound concentration 10 uM, replicate 2
# [9] = 48 h, 1 µM, compound concentration 1 uM, replicate 1
# [10] = 48 h, 1 µM, compound concentration 1 uM, replicate 2
# [11] = 48 h, 10 µM, compound concentration 10 uM, replicate 1
# [12] = 48 h, 10 µM, compound concentration 10 uM, replicate 2
smiles,measurement,setting,value
CN1C[C@H](C(=O)N[C@]2(C)O[C@@]3(O)[C@@H]4CCCN4C(=O)[C@H](Cc4ccccc4)N3C2=O)C[C@@H]2c3cccc4[nH]cc(c34)C[C@H]21.CS(=O)(=O)O [DIHYDROERGOTAMINE MESYLATE],Population Apoptotic (%),[1],25%
same,Population Fragmented Nuclei (%),[1],13%
same,Population Healthy Nuclei (%),[1],70%
same,Population Hoechst High Intensity Objects (%),[1],1%
same,Population Membrane Permeable-Phenotype (%),[1],1%
same,Population Mitochondria Different-Phenotype (%),[1],1%
same,Population Mitotic Cells (%),[1],75%
same,Population Normal (%),[1],98%
same,Population Pyknosed Nuclei (%),[1],16%
same,Population Tubulin-Different-Phenotype (%),[1],23%
same,Total Cell Count,[1],127
same,Population Apoptotic (%),[2],47%
same,Population Fragmented Nuclei (%),[2],32%
same,Population Healthy Nuclei (%),[2],51%
same,Population Hoechst High Intensity Objects (%),[2],7%
same,Population Membrane Permeable-Phenotype (%),[2],6%
same,Population Mitochondria Different-Phenotype (%),[2],5%
same,Population Mitotic Cells (%),[2],52%
same,Population Normal (%),[2],92%
same,Population Tubulin-Different-Phenotype (%),[2],31%
same,Total Cell Count,[2],155
same,Population Apoptotic (%),[3],57%
same,Population Fragmented Nuclei (%),[3],27%
same,Population Healthy Nuclei (%),[3],65%
same,Population Hoechst High Intensity Objects (%),[3],0%
same,Population Membrane Permeable-Phenotype (%),[3],0%
same,Population Mitochondria Different-Phenotype (%),[3],5%
same,Population Mitotic Cells (%),[3],42%
same,Population Normal (%),[3],100%
same,Population Pyknosed Nuclei (%),[3],7%
same,Population Tubulin-Different-Phenotype (%),[3],8%
same,Total Cell Count,[3],92
same,Population Apoptotic (%),[4],31%
same,Population Fragmented Nuclei (%),[4],33%
same,Population Healthy Nuclei (%),[4],45%
same,Population Hoechst High Intensity Objects (%),[4],8%
same,Population Membrane Permeable-Phenotype (%),[4],2%
same,Population Mitochondria Different-Phenotype (%),[4],0%
same,Population Mitotic Cells (%),[4],68%
same,Population Normal (%),[4],91%
same,Population Pyknosed Nuclei (%),[4],21%
same,Population Tubulin-Different-Phenotype (%),[4],42%
same,Total Cell Count,[4],114
same,Population Apoptotic (%),[5],38%
same,Population Fragmented Nuclei (%),[5],14%
same,Population Healthy Nuclei (%),[5],75%
same,Population Hoechst High Intensity Objects (%),[5],1%
same,Population Membrane Permeable-Phenotype (%),[5],0%
same,Population Mitochondria Different-Phenotype (%),[5],0%
same,Population Mitotic Cells (%),[5],61%
same,Population Normal (%),[5],98%
same,Population Pyknosed Nuclei (%),[5],10%
same,Population Tubulin-Different-Phenotype (%),[5],18%
same,Total Cell Count,[5],130
same,Population Apoptotic (%),[6],47%
same,Population Fragmented Nuclei (%),[6],30%
same,Population Healthy Nuclei (%),[6],56%
same,Population Hoechst High Intensity Objects (%),[6],4%
same,Population Membrane Permeable-Phenotype (%),[6],7%
same,Population Mitochondria Different-Phenotype (%),[6],3%
same,Population Mitotic Cells (%),[6],52%
same,Population Normal (%),[6],95%
same,Population Pyknosed Nuclei (%),[6],13%
same,Population Tubulin-Different-Phenotype (%),[6],50%
same,Total Cell Count,[6],149
same,Population Apoptotic (%),[7],55%
same,Population Fragmented Nuclei (%),[7],17%
same,Population Healthy Nuclei (%),[7],72%
same,Population Hoechst High Intensity Objects (%),[7],1%
same,Population Membrane Permeable-Phenotype (%),[7],0%
same,Population Mitochondria Different-Phenotype (%),[7],1%
same,Population Mitotic Cells (%),[7],44%
same,Population Normal (%),[7],98%
same,Population Pyknosed Nuclei (%),[7],10%
same,Population Tubulin-Different-Phenotype (%),[7],15%
same,Total Cell Count,[7],89
same,Population Apoptotic (%),[8],31%
same,Population Fragmented Nuclei (%),[8],35%
same,Population Healthy Nuclei (%),[8],43%
same,Population Hoechst High Intensity Objects (%),[8],5%
same,Population Membrane Permeable-Phenotype (%),[8],6%
same,Population Mitochondria Different-Phenotype (%),[8],0%
same,Population Mitotic Cells (%),[8],68%
same,Population Normal (%),[8],94%
same,Population Pyknosed Nuclei (%),[8],20%
same,Population Tubulin-Different-Phenotype (%),[8],46%
same,Total Cell Count,[8],113
same,Population Apoptotic (%),[9],57%
same,Population Fragmented Nuclei (%),[9],20%
same,Population Healthy Nuclei (%),[9],68%
same,Population Hoechst High Intensity Objects (%),[9],1%
same,Population Membrane Permeable-Phenotype (%),[9],0%
same,Population Mitochondria Different-Phenotype (%),[9],2%
same,Population Mitotic Cells (%),[9],42%
same,Population Normal (%),[9],98%
same,Population Pyknosed Nuclei (%),[9],10%
same,Population Tubulin-Different-Phenotype (%),[9],30%
same,Total Cell Count,[9],134
same,Population Apoptotic (%),[10],53%
same,Population Fragmented Nuclei (%),[10],38%
same,Population Healthy Nuclei (%),[10],50%
same,Population Hoechst High Intensity Objects (%),[10],5%
same,Population Membrane Permeable-Phenotype (%),[10],6%
same,Population Mitochondria Different-Phenotype (%),[10],6%
same,Population Mitotic Cells (%),[10],46%
same,Population Normal (%),[10],94%
same,Population Pyknosed Nuclei (%),[10],11%
same,Population Tubulin-Different-Phenotype (%),[10],48%
same,Total Cell Count,[10],139
same,Population Apoptotic (%),[11],63%
same,Population Fragmented Nuclei (%),[11],21%
same,Population Healthy Nuclei (%),[11],65%
same,Population Hoechst High Intensity Objects (%),[11],3%
same,Population Membrane Permeable-Phenotype (%),[11],1%
same,Population Mitochondria Different-Phenotype (%),[11],3%
same,Population Mitotic Cells (%),[11],36%
same,Population Normal (%),[11],96%
same,Population Pyknosed Nuclei (%),[11],12%
same,Population Tubulin-Different-Phenotype (%),[11],20%
same,Total Cell Count,[11],91
same,Population Apoptotic (%),[12],76%
same,Population Fragmented Nuclei (%),[12],44%
same,Population Healthy Nuclei (%),[12],44%
same,Population Membrane Permeable-Phenotype (%),[12],11%
same,Population Mitochondria Different-Phenotype (%),[12],5%
same,Population Mitotic Cells (%),[12],23%
same,Population Pyknosed Nuclei (%),[12],10%
same,Population Tubulin-Different-Phenotype (%),[12],55%
same,Total Cell Count,[12],126
